Screens as filed in PubChem.
NOD2 RIPK2 PPI: NOD2-RIPK2 protein interaction inhibition | O43353 | CHO BLA complementation NOD2-RIPK2, CCF4 ratio | inhibition, % at 4.98 µM | 360,000 compounds, 0.38% hits; in the data active = inhibition above about 21%;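 also: 0% = vehicle only and 100% = reference blocker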
TLR4 MyD88 comp: TLR4-MyD88 interaction inhibition in cells. O00206+Q99836. HeLa CL3-4 TLR4/MyD88 BLA complementation, FRET ratio. inhibition, % at 8.4 µM. 200,000 compounds, 0.18% hits. AID 861; in the data active = inhibition above about 25%;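 also: 0% = vehicle and 100% = reference inhibitor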
Lipid droplet: modulators of hepatic lipid droplet formation | AML12 mouse hepatocytes, oleate lipid droplets, BODIPY imaging | AID 1656 | 240,000 compounds, 0.4% hits | inhibition, % at 6.5 µM;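 active = lipid droplet intensity inhibited by at least 50%, with more than 500 cells counted; inconclusive = wells with under 300 cells, treated as cytotoxic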
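Technique: fluorescence imaging, 20x objective, two fields per well / Assay system: AML12 hepatocytes (mouse) / Measure: % inhibition of lipid droplet signal / Doses: 6.5 µM single-point dosing / Incubation: overnight exposure / Reagent: 100 µM oleic acid challenge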
TLR9-MyD88 inh: TLR9-MyD88 interaction inhibition; inhibition, % at 4.98 µM; 340,000 compounds, 0.21% hits; CHO BLA complementation TLR9-MyD88, CCF4 FRET ratio; AID 504734;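 active = inhibition above the mean over all tested compounds plus 3 SD, cut at about 21% in these data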;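 also: 0% = DMSO only wells and 100% = clavulanate BLA inhibitor control wells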
Target sequence (Q99836 whole entry, looked up): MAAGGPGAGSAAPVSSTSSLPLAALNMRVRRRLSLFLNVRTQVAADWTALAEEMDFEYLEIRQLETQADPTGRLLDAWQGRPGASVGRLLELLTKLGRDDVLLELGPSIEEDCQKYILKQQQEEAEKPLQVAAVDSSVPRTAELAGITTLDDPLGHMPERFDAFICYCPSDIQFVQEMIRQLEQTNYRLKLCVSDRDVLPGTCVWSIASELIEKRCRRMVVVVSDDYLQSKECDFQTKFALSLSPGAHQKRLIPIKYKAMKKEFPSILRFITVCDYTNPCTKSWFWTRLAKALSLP
Target sequence (Q9NR96 whole entry, looked up): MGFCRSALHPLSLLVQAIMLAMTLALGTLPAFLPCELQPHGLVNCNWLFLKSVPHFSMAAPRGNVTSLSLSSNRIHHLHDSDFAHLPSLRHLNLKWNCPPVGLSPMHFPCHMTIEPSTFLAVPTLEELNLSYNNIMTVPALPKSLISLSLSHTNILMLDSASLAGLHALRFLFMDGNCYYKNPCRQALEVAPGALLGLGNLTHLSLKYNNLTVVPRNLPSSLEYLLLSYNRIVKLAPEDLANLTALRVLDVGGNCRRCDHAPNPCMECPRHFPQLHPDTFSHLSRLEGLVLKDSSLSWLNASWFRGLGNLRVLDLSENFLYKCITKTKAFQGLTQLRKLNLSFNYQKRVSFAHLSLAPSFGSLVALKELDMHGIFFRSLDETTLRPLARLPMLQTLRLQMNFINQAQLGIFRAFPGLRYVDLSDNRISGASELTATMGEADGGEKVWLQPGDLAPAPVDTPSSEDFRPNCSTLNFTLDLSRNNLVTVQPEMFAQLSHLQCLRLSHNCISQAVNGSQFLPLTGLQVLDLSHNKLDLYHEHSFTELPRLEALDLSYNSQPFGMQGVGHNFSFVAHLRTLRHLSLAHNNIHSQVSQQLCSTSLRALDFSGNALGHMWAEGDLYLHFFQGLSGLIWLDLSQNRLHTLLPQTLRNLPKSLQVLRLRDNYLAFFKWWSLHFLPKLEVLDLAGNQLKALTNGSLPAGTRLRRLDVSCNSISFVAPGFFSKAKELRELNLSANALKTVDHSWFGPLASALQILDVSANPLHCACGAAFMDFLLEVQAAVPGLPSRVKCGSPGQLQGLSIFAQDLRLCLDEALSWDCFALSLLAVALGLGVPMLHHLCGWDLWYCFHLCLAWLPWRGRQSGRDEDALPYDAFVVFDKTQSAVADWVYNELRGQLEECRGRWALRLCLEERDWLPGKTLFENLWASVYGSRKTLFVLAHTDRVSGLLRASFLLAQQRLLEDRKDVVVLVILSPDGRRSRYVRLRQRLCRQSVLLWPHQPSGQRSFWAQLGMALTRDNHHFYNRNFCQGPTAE
SR-BI DiI-HDL act: enhances SR-BI lipid uptake from DiI-HDL. CHO ldlA[mSR-BI] cells, DiI-HDL uptake fluorescence, 3 h; 100 = double the neutral-control signal. activation, % at 12.5 µM. 320,000 compounds, 0.096% hits;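 active = mean replicate activation of at least 60% and every replicate at or above 60%; inconclusive = mean or all-replicate condition met, but not both; inactive = mean below 60% and not all replicates reaching 60%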;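 also: 0% = median plate neutral-control signal and 100% = twice that signal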
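Material: SR-BI-overexpressing, LDLR-lacking CHO cells | Dosing: Single compound concentration, delivered by pin transfer | Probe or stimulus: Labelled HDL, 10 µg/mL | Signal: Bottom-read cell fluorescence after medium removal, ex 550/em 595 nm | Schedule: 3 h, 37 °C | Evaluation: HDL uptake via cellular fluorescence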
SR-BI DiI inh: blocks mouse SR-BI lipid uptake from DiI-HDL. inhibition, % at 12.5 µM. ldlA[mSR-BI] CHO cells, DiI-HDL uptake fluorescence, 3 h. AID 488896. Q61009. 320,000 compounds, 0.96% hits;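 active = mean replicate inhibition of at least 70% and a set share of replicates each scoring 70 or more; inconclusive = meets just one of the two criteria; inactive = fails both criteria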;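 also: 0% = median of neutral control wells and 100% = median of positive control wells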
Lipid drop inh: hepatic lipid droplet formation inhibition, confirmed; inhibition, % at 5.2 µM; shares compounds with Lipid droplet; AML12 mouse hepatocytes, BODIPY lipid droplet imaging; droplets induced with 100 µM oleic acid; 870 compounds, 65% hits;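 active = inhibition of lipid droplet metric at least 50%, with more than 300 cells in each of four replicates; inconclusive = wells under 300 cells, flagged as toxic or low count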;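 also: plate controls were DMSO with oleic acid for no effect and 5 µM Triacsin-C for full effect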
AML12 tox img: toxic to AML12 mouse hepatocytes in counter-screen. shares compounds with Lipid droplet. DAPI nuclear morphology cytotoxicity imaging; hits give high values; cells fed 100 µM oleate overnight. z-score at 5 µM. 870 compounds, 3% hits; in the data active = z-score above about 6.3;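 also: compound exposure lasted overnight at 37 °C before fixation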
AML12 tox ATP: AML12 hepatocyte cytotoxicity, confirmed; shares compounds with Lipid droplet; AML12 mouse hepatocyte viability, ATP luminescence; cells loaded with 100 µM oleic acid; cytotoxicity, % at 50 µM; 530 tested, under 10 active;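 active = cytotoxicity above 50% in each of four replicates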;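 also: compound exposure lasted overnight at 37 °C before the ATP read; 0% = DMSO-treated cells and 100% = wells with no cells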
The depositor's hits bear a star; u = inconclusive; x = not tested or not shown. Compounds with a hit are over-represented: about 1.6% of the library has one in this group of screens.

SMILES | NOD2 RIPK2 PPI | TLR4 MyD88 comp | Lipid droplet | TLR9-MyD88 inh | SR-BI DiI-HDL act | SR-BI DiI inh | Lipid drop inh | AML12 tox img | AML12 tox ATP
COCCNC(=S)Nc1ccc2[nH]c(=O)[nH]c2c1 | -6 | 12 | 14 | 9 | x | x | x | x | x
CCOc1ccc(CCNC(=O)C2CC=CCC2C(=O)OC(C)C)cc1OCC (stereo unspecified) | 0 | x | 114* | -1 | -8 | 8 | 106* | 0.38 | 13
CCN(c1ccccc1)S(=O)(=O)c1ccc(C(=O)NCC(=O)Nc2ccc(F)c(F)c2F)cc1 | -5 | x | x | -4 | -41 | 41 | x | x | x
O=C(OCCN=C1NS(=O)(=O)c2ccccc21)c1ccco1 | 0 | 9 | 10 | 4 | 7 | -7 | x | x | x
CCOc1ccc(CCNC(=O)COC(=O)c2cc(OC)cc(OC)c2)cc1OCC | -5 | 2 | 61* | -5 | -11 | 11 | 94* | -0.87 | 7
CC(=O)C1=C(C)N(Cc2ccccc2)C(=O)N[C@H]1c1ccco1 | 10 | x | x | -6 | -14 | 14 | x | x | x
CCOc1ccc(CCNC(=O)CN2C(=O)c3cccnc3Oc3ccc(C)cc32)cc1OCC | 6 | x | 92* | -1 | -55 | 55 | 110* | -0.37 | 10
O=[N+]([O-])c1ccccc1/C=C/C=N/Nc1ccc(S(=O)(=O)Nc2ccc(Cl)cc2)cc1[N+](=O)[O-] | 15 | 8 | 60* | 8 | -100 | 100* | 69 | -0.46 | 10
Cc1cc(C)c(NC(=O)COC(=O)c2cc([N+](=O)[O-])ccc2N2CCOCC2)c(C)c1 | -45 | x | -11 | -3 | -47 | 47 | x | x | x
CCCCCCCCn1c(N2CCN(c3cccc(Cl)c3)CC2)nc2c1c(=O)[nH]c(=O)n2C | 7 | -5 | 83* | -5 | 11 | -11 | 98* | -1.1 | 16
CN1CCN(S(=O)(=O)c2cc([N+](=O)[O-])ccc2N/N=C/c2ccc(Cl)cc2)CC1 | 5 | -9 | -29 | -1 | -53 | 53 | x | x | x
CCN(CC)CCNC(=O)c1cc2c(-c3ccc(Cl)cc3)nn(C)c2s1 | -1 | -7 | x | 3 | -69 | 69 | x | x | x
COc1ccccc1CNS(=O)(=O)c1ccc2c(c1)CC(C)N2C(=O)C1CC1 (stereo unspecified) | -7 | x | 79* | -1 | 6 | -6 | 106* | -1.1 | 18
Clc1ccccc1CN(Cc1ccco1)Cc1nnnn1C1CCCC1 | -5 | -5 | 68* | 1 | -20 | 20 | 1 | -0.68 | x
CCCCCCNC(=O)c1cn(CC)c2cc(N3CCN(C)CC3)c(F)cc2c1=O | 6 | x | 53* | -6 | 7 | -7 | 27 | 0.62 | x
CSCCC(NC(=O)c1ccccc1Cl)C(=O)NNC(=O)c1ccncc1 (stereo unspecified) | -5 | x | x | 7 | -3 | 3 | x | x | x
COc1cccc(C(=O)Nn2c(-c3cccs3)nc3ccccc3c2=O)c1OC | 4 | -3 | -9 | 6 | -10 | 10 | x | x | x
CCOc1ccc(C(=O)OCC(=O)Nc2nc(OC)cc(OC)n2)cc1OCC | -7 | 10 | 64* | -5 | -30 | 30 | 102* | -0.56 | 15
O=C(NCCOc1ccccc1)C1=CC=CN2CCS(=O)(=O)N=C12 | 7 | x | x | 3 | 18 | -18 | x | x | x
COc1ccc(Cl)cc1NC(=O)CN1C(=O)NC2(CCCC2)C1=O | -11 | x | 88* | 0 | 12 | -12 | 91* | 0.56 | 15
CCOc1ccccc1NC(=O)c1cccc(NC(=O)C2CCCC2)c1 | 4 | x | 63* | -2 | -30 | 30 | 95* | 0.46 | 4
CN(C)S(=O)(=O)c1cccc(NC(=O)CC23CC4CC(CC(C4)C2)C3)c1 | -4 | x | 84* | 2 | -27 | 27 | 24 | -0.17 | x
Cc1ccc(-c2cn3nc(-c4ccccc4)c(-c4ccccc4)nc3n2)cc1 | 13 | x | 18 | x | x | x | x | x | x
Cc1ccccc1OCC(=O)NCCCNC(=O)c1ccccn1 | -10 | x | 93* | -16 | x | x | 10 | -0.46 | x
CC1Cc2cc(S(=O)(=O)NCCC(=O)N(C)Cc3ccccc3)ccc2N1C(=O)C1CC1 (stereo unspecified) | -15 | x | 61* | -3 | 5 | -5 | 67* | -0.84 | 21
SMILES | NOD2 RIPK2 PPI | TLR4 MyD88 comp | Lipid droplet | TLR9-MyD88 inh | SR-BI DiI-HDL act | SR-BI DiI inh | Lipid drop inh | AML12 tox img | AML12 tox ATP
COc1cc(OC)cc(C(=O)Nn2cc(C(=O)Nc3ccc(F)cc3F)c3ccccc3c2=O)c1 | -10 | -11 | x | 4 | -14 | 14 | x | x | x
CCOc1ccc(CCNC(=O)c2cccs2)cc1OCC | 0 | x | 76* | -6 | -27 | 27 | 100* | -0.45 | 8
C[C@H]1CN([C@@H](C)CO)S(=O)(=O)c2ccc(Br)cc2O[C@@H]1CN(C)C(=O)Cc1cccnc1 | -14 | x | x | 2 | x | x | x | x | x
COc1ccc(/C=C/C(=O)NCC2COc3ccccc3O2)c(OC)c1 (stereo unspecified) | 5 | -10 | 65* | 1 | -24 | 24 | 84* | 0.48 | 13
CC(C)c1ccc(/C=N/n2cnnc2)cc1 | -1 | x | 14 | -5 | 14 | -14 | x | x | x
CCOC(=O)C1CCN(C(=O)c2ccc(OCC(=O)Nc3cccc(C(F)(F)F)c3)c(OC)c2)CC1 | -1 | x | x | 1 | -70 | u | x | x | x
CCOc1ccc2c(c1)-c1c(ssc1=S)C(C)(C)N2C(=O)CSC1=NCCS1 | -9 | -1 | 54* | 1 | -28 | 28 | 13 | 0.2 | x
COc1ccc(NS(=O)(=O)c2cc(NC(=O)c3ccc(=O)[nH]c3)ccc2N2CCCC2)cc1 | -8 | x | -2 | -7 | -6 | 6 | x | x | x
O=C(Nc1ccc(N2CCOCC2)cc1)c1cccc(S(=O)(=O)N2CCCC2)c1 | -6 | -4 | 1 | -2 | -56 | 56 | x | x | x
C/C(=N\Nc1ccc(S(=O)(=O)Nc2ccc(Cl)cc2)cc1[N+](=O)[O-])c1ccc(N2CCOCC2)cc1 | 0 | -4 | 88* | -5 | -63 | 63 | 65 | -0.29 | 11
CCC(C)C(=O)N1c2ccccc2C(=C2SC(C(=O)OC)=C(C(=O)OC)S2)C(=S)C1(C)C (stereo unspecified) | 2 | 5 | 67* | 9 | -89 | 89* | 112* | 0.24 | 6
COc1ccc(CNC(=O)N2CCN(S(=O)(=O)c3ccc(C)cc3C)CC2)cc1 | -6 | x | 82* | 7 | 5 | -5 | 79* | -0.25 | 9
CC(C)C(C)NC(=O)CSc1nc2scc(-c3ccco3)c2c(=O)n1-c1ccccc1 (stereo unspecified) | -3 | 1 | 60* | -1 | -11 | 11 | 32 | -0.74 | x
O=C(Cc1ccccc1)Nn1c(-c2ccccc2)nc2ccccc2c1=O | -4 | 10 | 57* | -3 | 9 | -9 | 64* | 0.09 | 9
